Values after ≈ are worked out from the molar mass of the structure shown.
Experiments:
Staphylococcus aureus [1] = assay: Antibacterial activity against Staphylococcus aureus ATCC 25923 at 100 ug/ml after 24 hrs by disc-diffusion method; assay type: functional; settings: ATCC 25923, 24 h, read-out: IZ
Staphylococcus aureus [2] = assay: Antibacterial activity against Staphylococcus aureus ATCC 25923 at 200 ug/ml after 24 hrs by disc-diffusion method; assay type: functional; settings: ATCC 25923, 24 h, read-out: IZ
Bacillus subtilis [3] = assay: Antibacterial activity against Bacillus subtilis ATCC 6633 at 100 ug/ml after 24 hrs by disc-diffusion method; assay type: functional; settings: ATCC 6633, 24 h, read-out: IZ
Bacillus subtilis [4] = assay: Antibacterial activity against Bacillus subtilis ATCC 6633 at 200 ug/ml after 24 hrs by disc-diffusion method; assay type: functional; settings: ATCC 6633, 24 h, read-out: IZ
Escherichia coli [5] = assay: Antibacterial activity against Escherichia coli ATCC 25922 at 100 ug/ml after 24 hrs by disc-diffusion method; assay type: functional; settings: ATCC 25922, 24 h, read-out: IZ
Escherichia coli [6] = assay: Antibacterial activity against Escherichia coli ATCC 25922 at 200 ug/ml after 24 hrs by disc-diffusion method; assay type: functional; settings: ATCC 25922, 24 h, read-out: IZ
Pseudomonas aeruginosa [7] = assay: Antibacterial activity against Pseudomonas aeruginosa ATCC 27853 at 100 ug/ml after 24 hrs by disc-diffusion method; assay type: functional; settings: ATCC 27853, 24 h, read-out: IZ
Pseudomonas aeruginosa [8] = assay: Antibacterial activity against Pseudomonas aeruginosa ATCC 27853 at 200 ug/ml after 24 hrs by disc-diffusion method; assay type: functional; settings: ATCC 27853, 24 h, read-out: IZ
Staphylococcus aureus [9] = assay: Antibacterial activity against Staphylococcus aureus ATCC 25923 after 24 hrs by broth dilution technique; assay type: functional; settings: ATCC 25923, 24 h
How it was run: (§1)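 MIC by broth dilution: nutrient broth containing logarithmic two-fold serial dilutions of compound was inoculated with about 5 × 10⁵ c.f.u. of actively dividing bacteria.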

Bacillus subtilis [10] = assay: Antibacterial activity against Bacillus subtilis ATCC 6633 after 24 hrs by broth dilution technique; assay type: functional; settings: ATCC 6633, 24 h; how it was run: as §1
Escherichia coli [11] = assay: Antibacterial activity against Escherichia coli ATCC 25922 after 24 hrs by broth dilution technique; assay type: functional; settings: ATCC 25922, 24 h; how it was run: as §1
Pseudomonas aeruginosa [12] = assay: Antibacterial activity against Pseudomonas aeruginosa ATCC 27853 after 24 hrs by broth dilution technique; assay type: functional; settings: ATCC 27853, 24 h; how it was run: as §1
Staphylococcus aureus [13] = assay: Antibacterial activity against Staphylococcus aureus ATCC 25923 after 18 to 24 hrs; assay type: functional
Bacillus subtilis [14] = assay: Antibacterial activity against Bacillus subtilis ATCC 6633 after 18 to 24 hrs; assay type: functional
Escherichia coli [15] = assay: Antibacterial activity against Escherichia coli ATCC 25922 after 18 to 24 hrs; assay type: functional
Pseudomonas aeruginosa [16] = assay: Antibacterial activity against Pseudomonas aeruginosa ATCC 27853 after 18 to 24 hrs; assay type: functional
Aspergillus niger [17] = assay: Antifungal activity against Aspergillus niger at 200 ug/ml after 48 hrs by agar diffusion method; assay type: functional; settings: read-out: IZ
How it was run: (§2)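 Agar well diffusion on Sabouraud agar (peptone 1 g, D-glucose 4 g, agar 2 g per 100 ml water, pH 5.7). Plates were lawned with a saline suspension of spores, excess was decanted, and plates were dried 1 h at 37 °C. Compounds in DMSO went into punched wells, and inhibition zones were measured against controls, with voriconazole as standard.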

Candida albicans [18] = assay: Antifungal activity against Candida albicans at 100 ug/ml after 48 hrs by agar diffusion method; assay type: functional; settings: read-out: IZ; how it was run: as §2
Candida albicans [19] = assay: Antifungal activity against Candida albicans at 200 ug/ml after 48 hrs by agar diffusion method; assay type: functional; settings: read-out: IZ; how it was run: as §2
Aspergillus niger [20] = assay: Antifungal activity against Aspergillus niger after 48 hrs; assay type: functional
Candida albicans [21] = assay: Antifungal activity against Candida albicans after 48 hrs; assay type: functional
Aspergillus niger [22] = assay: Antifungal activity against Aspergillus niger at 100 ug/ml after 3 to 4 days by agar diffusion method; settings: read-out: IZ

Row | SMILES | zone of inhibition at 100 µg/mL (Staphylococcus aureus [1]) | zone of inhibition at 200 µg/mL (Staphylococcus aureus [2]) | zone of inhibition at 100 µg/mL (Bacillus subtilis [3]) | zone of inhibition at 200 µg/mL (Bacillus subtilis [4]) | zone of inhibition at 100 µg/mL (Escherichia coli [5]) | zone of inhibition at 200 µg/mL (Escherichia coli [6]) | zone of inhibition at 100 µg/mL (Pseudomonas aeruginosa [7]) | zone of inhibition at 200 µg/mL (Pseudomonas aeruginosa [8]) | MIC (Staphylococcus aureus [9]) | MIC (Bacillus subtilis [10]) | MIC (Escherichia coli [11]) | MIC (Pseudomonas aeruginosa [12]) | MBC (Staphylococcus aureus [13]) | MBC (Bacillus subtilis [14]) | MBC (Escherichia coli [15]) | MBC (Pseudomonas aeruginosa [16]) | zone of inhibition at 200 µg/mL (Aspergillus niger [17]) | zone of inhibition at 100 µg/mL (Candida albicans [18]) | zone of inhibition at 200 µg/mL (Candida albicans [19]) | zone of inhibition at 100 µg/mL (Aspergillus niger [22]) | also measured
1 | COc1cc(/C=C/C(=O)c2ccccc2)ccc1OCc1nnc(-c2ccccc2)o1 | 16 mm | 18 mm | 13 mm | 14 mm | 19 mm | 20 mm | 23 mm | 25 mm | 12.5 µg/mL (≈ 30.3 µM) | 25 µg/mL (≈ 60.6 µM) | 12.5 µg/mL (≈ 30.3 µM) | 25 µg/mL (≈ 60.6 µM) | 50 µg/mL (≈ 121 µM) | 50 µg/mL (≈ 121 µM) | 25 µg/mL (≈ 60.6 µM) | 50 µg/mL (≈ 121 µM) | 25 mm | 16 mm | 18 mm | 21 mm | MFC (Aspergillus niger [20]): 25 µg/mL (≈ 60.6 µM); MIC (Aspergillus niger [20]): 12.5 µg/mL (≈ 30.3 µM); MFC (Candida albicans [21]): 25 µg/mL (≈ 60.6 µM); MIC (Candida albicans [21]): 12.5 µg/mL (≈ 30.3 µM)
2 | COc1cc(/C=C/C(=O)c2ccccc2)ccc1OCc1nnc(-c2ccc(Cl)cc2)o1 | 12 mm | 14 mm | 9 mm | 11 mm | 16 mm | 18 mm | 19 mm | 22 mm | 12.5 µg/mL (≈ 28 µM) | 6 µg/mL (≈ 13.4 µM) | 12.5 µg/mL (≈ 28 µM) | 25 µg/mL (≈ 55.9 µM) | 25 µg/mL (≈ 55.9 µM) | 12.5 µg/mL (≈ 28 µM) | 25 µg/mL (≈ 55.9 µM) | 50 µg/mL (≈ 112 µM) | 20 mm | 12 mm | 15 mm | 18 mm | MFC (Aspergillus niger [20]): 25 µg/mL (≈ 55.9 µM); MIC (Aspergillus niger [20]): 12.5 µg/mL (≈ 28 µM); MFC (Candida albicans [21]): 50 µg/mL (≈ 112 µM); MIC (Candida albicans [21]): 25 µg/mL (≈ 55.9 µM)
3 | COc1cc(/C=C/C(=O)c2ccccc2)ccc1OCc1nnc(-c2ccccc2O)o1 | 17 mm | 19 mm | 15 mm | 16 mm | 20 mm | 22 mm | 25 mm | 27 mm | 6 µg/mL (≈ 14 µM) | 6 µg/mL (≈ 14 µM) | 6 µg/mL (≈ 14 µM) | 6 µg/mL (≈ 14 µM) | 12.5 µg/mL (≈ 29.2 µM) | 12.5 µg/mL (≈ 29.2 µM) | 12.5 µg/mL (≈ 29.2 µM) | 12.5 µg/mL (≈ 29.2 µM) | 25 mm | 18 mm | 20 mm | 22 mm | MFC (Aspergillus niger [20]): 12.5 µg/mL (≈ 29.2 µM); MIC (Aspergillus niger [20]): 6 µg/mL (≈ 14 µM); MFC (Candida albicans [21]): 12.5 µg/mL (≈ 29.2 µM); MIC (Candida albicans [21]): 6 µg/mL (≈ 14 µM)
4 | COc1cc(/C=C/C(=O)c2ccccc2)ccc1OCc1nnc(COc2ccccc2)o1 | 15 mm | 17 mm | 12 mm | 14 mm | 18 mm | 20 mm | 23 mm | 24 mm | 6 µg/mL (≈ 13.6 µM) | 12.5 µg/mL (≈ 28.3 µM) | 12.5 µg/mL (≈ 28.3 µM) | 12.5 µg/mL (≈ 28.3 µM) | 12.5 µg/mL (≈ 28.3 µM) | 25 µg/mL (≈ 56.5 µM) | 12.5 µg/mL (≈ 28.3 µM) | 25 µg/mL (≈ 56.5 µM) | 25 mm | 16 mm | 18 mm | 22 mm | MFC (Aspergillus niger [20]): 12.5 µg/mL (≈ 28.3 µM); MIC (Aspergillus niger [20]): 6 µg/mL (≈ 13.6 µM); MFC (Candida albicans [21]): 25 µg/mL (≈ 56.5 µM); MIC (Candida albicans [21]): 12.5 µg/mL (≈ 28.3 µM)
5 | COc1ccc(C(=O)/C=C/c2ccc(OCc3nnc(-c4ccc(Cl)cc4)o3)c(OC)c2)cc1 | 14 mm | 15 mm | 12 mm | 13 mm | 17 mm | 19 mm | 22 mm | 24 mm | 12.5 µg/mL (≈ 26.2 µM) | 12.5 µg/mL (≈ 26.2 µM) | 12.5 µg/mL (≈ 26.2 µM) | 12.5 µg/mL (≈ 26.2 µM) | 50 µg/mL (≈ 105 µM) | 50 µg/mL (≈ 105 µM) | 100 µg/mL (≈ 210 µM) | 100 µg/mL (≈ 210 µM) | 21 mm | 16 mm | 17 mm | 19 mm | MFC (Aspergillus niger [20]): 50 µg/mL (≈ 105 µM); MIC (Aspergillus niger [20]): 12.5 µg/mL (≈ 26.2 µM)
6 | COc1cc(/C=C/C(=O)c2ccc(O)cc2)ccc1OCc1nnc(-c2ccc([N+](=O)[O-])cc2)o1 | 12 mm | 13 mm | 10 mm | 11 mm | 15 mm | 17 mm | 21 mm | 23 mm | 25 µg/mL (≈ 52.8 µM) | 12.5 µg/mL (≈ 26.4 µM) | 50 µg/mL (≈ 106 µM) | 12.5 µg/mL (≈ 26.4 µM) | 50 µg/mL (≈ 106 µM) | 50 µg/mL (≈ 106 µM) | 100 µg/mL (≈ 211 µM) | 100 µg/mL (≈ 211 µM) | 19 mm | 13 mm | 15 mm | 17 mm | MFC (Aspergillus niger [20]): 100 µg/mL (≈ 211 µM); MIC (Aspergillus niger [20]): 25 µg/mL (≈ 52.8 µM)
7 | COc1cc(/C=C/C(=O)c2ccc(O)cc2)ccc1OCc1nnc(-c2ccc(C)cc2)o1 | 15 mm | 17 mm | 12 mm | 14 mm | 19 mm | 20 mm | 23 mm | 25 mm | 25 µg/mL (≈ 56.5 µM) | 12.5 µg/mL (≈ 28.3 µM) | 12.5 µg/mL (≈ 28.3 µM) | 25 µg/mL (≈ 56.5 µM) | 50 µg/mL (≈ 113 µM) | 25 µg/mL (≈ 56.5 µM) | 25 µg/mL (≈ 56.5 µM) | 100 µg/mL (≈ 226 µM) | 23 mm | 15 mm | 17 mm | 20 mm | MFC (Candida albicans [21]): 100 µg/mL (≈ 226 µM); MIC (Candida albicans [21]): 25 µg/mL (≈ 56.5 µM)

Source: ChEMBL document CHEMBL1629517, “Molecular properties prediction, synthesis and antimicrobial activity of some newer oxadiazole derivatives” (2010)
